Columns and labels:
[1] = Inhibition of acetyl-CoA carboxylase in rat skeletal muscle by HPLC; type: tissue-based, Muscle tissue
Rattus norvegicus [2] = organism: Rattus norvegicus; test: Inhibition of acetyl-CoA carboxylase in rat skeletal muscle by HPLC at 10 uM; type: tissue-based; conditions: Muscle tissue
Summary of the method: (§1)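 Biotinylated enzyme bound on a streptavidin column, eluted with 5 mM biotin, and protein quantified by Bradford. Buffer was 50 mM HEPES pH 7.5, 20 mM MgCl₂, 10 mM tripotassium citrate, 0.075% BSA, 2 mM ATP, 1 mM acetyl-CoA and 17.6 mM NaHCO₃, stopped with 10% perchloric acid. HPLC read-out measured acetyl-CoA loss and/or malonyl-CoA formation.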

[3] = (§2) Inhibition of acetyl-CoA carboxylase in rat skeletal muscle by HPLC at 1 uM/L; type: tissue-based, Muscle tissue; summary of the method: as §1
Rattus norvegicus [4] = organism: Rattus norvegicus; test: Inhibition of acetyl-CoA carboxylase in rat skeletal muscle by HPLC at 5 uM; type: tissue-based; conditions: Muscle tissue; summary of the method: as §1
[5] = Membrane permeability at pH 6.8 by PAMPA; type: ADME; conditions: read-out: permeability
Mus musculus = test: Reduction in respiratory quotient in ip dosed C57BL/6J mouse administered once a day for 8 days measured after 24 hrs of day 7 acclimatization in presence of high carbohydrate; type: functional, organism-based
Summary of the method: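 C57BL/6J mice aged 7–8 weeks on normal chow (carbohydrate 64%, fat 7%, protein 20%), n = 8 per group, got vehicle or 30 or 60 mg/kg ip once daily for 8 days. After 24 h cage acclimatization from day 7, O₂ consumption and CO₂ production were recorded immediately post-dose. The first 30 min were excluded, and RQ was averaged over the initial 8 h and compared by Student's t test.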

Rattus norvegicus [6] = organism: Rattus norvegicus; test: as §2; type: tissue-based; conditions: Muscle tissue; summary of the method: as §1

Row | IC50 [1] [nM] | inhibition (Rattus norvegicus [2]) [%] | SMILES | other results
1 | 61 | > 90 | O=C1CC2(CCN(C(=O)c3cc(-c4ccccc4)nc(-c4ccccc4)c3)CC2)Oc2cc(N3CCCC3)ccc21 | 
2 |  | 16 | O=C1CC2(CCN(C(=O)N3c4ccccc4Sc4ccccc43)CC2)Oc2ccccc21 | 
3 | 6 | > 90 | O=C1CC2(CCN(C(=O)c3cc(-c4ccccc4)nc(-c4ccccc4)c3)CC2)Oc2ccc(N3CCOCC3)cc21 | 
4 | 27 | > 90 | CN1CCN(c2ccc3c(c2)OC2(CCN(C(=O)c4cc(-c5ccccc5)nc(-c5ccccc5)c4)CC2)CC3=O)CC1 | 
5 |  | 4 | CCCC(=O)Nc1ccc2c(c1)C(=O)CC1(CCN(C(=O)N3c4ccccc4CCc4ccccc43)CC1)O2 | 
6 | 14 | > 90 | O=C1CC2(CCN(C(=O)c3cc(-c4ccccc4)nc(-c4ccccc4)c3)CC2)Oc2ccc(N3CCCC3=O)cc21 | Papp [5]: 26.8 ×10⁻⁶ cm/s; Activity (Mus musculus): Dose-dependent effect
7 |  | 44 | CC1(C)C(=O)c2ccccc2OC12CCN(C(=O)c1cc(-c3ccccc3)nc(-c3ccccc3)c1)CC2 | 
8 | 36 | > 90 | O=C1CC2(CCN(C(=O)c3cc(-c4ccccc4)nc(-c4ccccc4)c3)CC2)Oc2cc(N3CCCCC3)ccc21 | 

Continued, compound first:

Row | SMILES | IC50 [1] [nM] | inhibition (Rattus norvegicus [2]) [%] | other results
9 | O=C1CC2(CCN(C(=O)c3cc(-c4ccccc4)nc(-c4ccccc4)c3)CC2)Oc2cc(N3CCOCC3)ccc21 | 26 | > 90 | 
10 | CCCC(=O)N(C)c1ccc2c(c1)C(=O)C(C)(C)C1(CCN(C(=O)c3cc(-c4ccccc4)nc(-c4ccccc4)c3)CC1)O2 |  | 83 | 
11 | CCCC(=O)Nc1ccc2c(c1)C(=O)CC1(CCN(C(=O)N3c4ccccc4Sc4ccccc43)CC1)O2 |  | 48 | 
12 | O=C1CC2(CCN(C(=O)N3c4ccccc4Oc4ccccc43)CC2)Oc2cc(N3CCOCC3)ccc21 |  |  | IC50 [3]: 208 nM
13 | O=C1CC2(CCN(C(=O)N3c4ccccc4Sc4ccccc43)CC2)Oc2ccc(N3CCOCC3)cc21 |  | 64 | 
14 | CC(=O)N[C@H](C)C#Cc1ccc2c(c1)C(=O)CC1(CCN(C(=O)c3cc(-c4ccccc4)nc(-c4ccccc4)c3)CC1)O2 | 61 | > 90 | 
15 | O=C1CC2(CCN(C(=O)N3c4ccccc4Oc4ccccc43)CC2)Oc2ccc(N3CCCC3=O)cc21 |  |  | IC50 [3]: 236 nM
16 | O=C(c1c2ccccc2cc2ccccc12)N1CCC(N2CCC[C@@H](C(=O)N3CCOCC3)C2)CC1 |  | > 90 | 
17 | CC1COCC(C)N1c1ccc2c(c1)OC1(CCN(C(=O)c3cc(-c4ccccc4)nc(-c4ccccc4)c3)CC1)CC2=O (centres undefined) | 59 | > 90 | 
18 | O=C1CC2(CCN(C(=O)N3c4ccccc4Oc4ccccc43)CC2)Oc2ccccc21 |  |  | inhibition (Rattus norvegicus [4]): 51%
19 | O=C1CC2(CCN(C(=O)N3c4ccccc4Oc4ccccc43)CC2)Oc2ccc(N3CCOCC3)cc21 |  |  | IC50 [3]: 99 nM
20 | Cc1cc2c(cc1N1CCOCC1)C(=O)CC1(CCN(C(=O)c3cc(-c4ccccc4)nc(-c4ccccc4)c3)CC1)O2 | 2 | > 90 | 
21 | CCCC(=O)Nc1ccc2c(c1)C(=O)CC1(CCN(C(=O)c3cc(-c4ccccc4)nc(-c4ccccc4)c3)CC1)O2 | 6 | > 90 | 
22 | O=C1CC2(CCN(C(=O)c3cc(-c4ccccc4)nc(-c4ccccc4)c3)CC2)Oc2ccccc21 | 1200 | > 90 | 
23 | COc1cc(C(=O)N2CCC3(CC2)CC(=O)c2cc(-c4nc[nH]n4)ccc2O3)nc2c(OC)cccc12 |  |  | inhibition (Rattus norvegicus [6]): 100%
24 | COc1cc(C(=O)N2CCC3(CC2)CC(=O)c2cc(Nc4ccnn4C)ccc2O3)nc2c(OC)cccc12 |  |  | inhibition (Rattus norvegicus [6]): 100%
25 | CCCC(=O)Nc1ccc2c(c1)C(=O)CC1(CCN(C(=O)N3c4ccccc4Oc4ccccc43)CC1)O2 |  |  | IC50 [3]: 101 nM
26 | O=C1CC2(CCN(C(=O)N3c4ccccc4CCc4ccccc43)CC2)Oc2ccc(N3CCOCC3)cc21 |  | 7 | 
